ChEMBL document CHEMBL5303300, “EUbOPEN Chemogenomics Library - Multiplex” (2023)
Where “and” joins values, the source holds several entries; their conditions need not be identical. Identical values can stand only once.

Key:
Type in all cases: toxicity, cell-based
[1] = system: U2OS; assay: Multiplex assay against U2OS; settings: human, number of replicates 2
Procedure, shortened: (§1)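 Four dyes were applied at seeding to live cells: Hoechst33342, BioTracker Green Microtubule Cytoskeleton Dye, MitoTracker Red and Annexin V Alexa Fluor 680. Imaging after compound addition used a CQ1 microscope at 37°C and 5% CO2. CellPathfinder machine-learning gating then sorted cells into Hoechst high-intensity objects or normal cells, normal cells into healthy, pyknosed or fragmented nuclei, and pyknosed cells into mitotic or apoptotic, with tubulin, mitochondrial-mass and membrane-permeability phenotypes given as per cents of healthy-nucleus cells.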

[2] = system: Fibroblast; assay: Multiplex assay against human fibroblast; settings: number of replicates 2; procedure, shortened: as §1
[3] = system: HEK-293T; assay: Multiplex assay against HEK293T; settings: human, number of replicates 2; procedure, shortened: as §1
[4] = 12 h, 1 µM, compound concentration 1 uM
[5] = 12 h, 10 µM, compound concentration 10 uM
[6] = 24 h, 1 µM, compound concentration 1 uM
[7] = 24 h, 10 µM, compound concentration 10 uM
[8] = 48 h, 1 µM, compound concentration 1 uM
[9] = 48 h, 10 µM, compound concentration 10 uM

CN1CCN(c2ccc(-n3cc(-c4ccncc4OCC4CCNCC4)cn3)cc2)CC1
Population Apoptotic (%) [1, 4]: 100% and 71%
Population Healthy Nuclei (%) [1, 4]: 63% and 82%
Population Hoechst High Intensity Objects (%) [1, 4]: 0%
Population Membrane Permeable-Phenotype (%) [1, 4]: 6% and 1%
Population Mitochondria Different-Phenotype (%) [1, 4]: 3% and 2%
Population Normal (%) [1, 4]: 100%
Population Pyknosed Nuclei (%) [1, 4]: 2% and 10%
Population Tubulin-Different-Phenotype (%) [1, 4]: 75% and 77%
Population Apoptotic (%) [1, 5]: 80%
Population Healthy Nuclei (%) [1, 5]: 48% and 67%
Population Hoechst High Intensity Objects (%) [1, 5]: 1% and 0%
Population Membrane Permeable-Phenotype (%) [1, 5]: 0% and 5%
Population Mitochondria Different-Phenotype (%) [1, 5]: 7% and 16%
Population Mitotic Cells (%) [1, 5]: 20% and 19%
Population Normal (%) [1, 5]: 98% and 99%
Population Pyknosed Nuclei (%) [1, 5]: 17% and 22%
Population Tubulin-Different-Phenotype (%) [1, 5]: 21% and 36%
Population Apoptotic (%) [1, 6]: 100% and 78%
Population Healthy Nuclei (%) [1, 6]: 69% and 84%
Population Hoechst High Intensity Objects (%) [1, 6]: 0%
Population Membrane Permeable-Phenotype (%) [1, 6]: 4% and 1%
Population Mitochondria Different-Phenotype (%) [1, 6]: 2% and 1%
Population Mitotic Cells (%) [1, 6]: 0% and 21%
Population Normal (%) [1, 6]: 100%
Population Pyknosed Nuclei (%) [1, 6]: 3% and 11%
Population Tubulin-Different-Phenotype (%) [1, 6]: 72% and 85%
Population Apoptotic (%) [1, 7]: 76% and 88%
Population Fragmented Nuclei (%) [1, 7]: 34% and 12%
Population Healthy Nuclei (%) [1, 7]: 25% and 32%
Population Hoechst High Intensity Objects (%) [1, 7]: 1% and 0%
Population Membrane Permeable-Phenotype (%) [1, 7]: 6% and 8%
Population Mitochondria Different-Phenotype (%) [1, 7]: 18% and 26%
Population Mitotic Cells (%) [1, 7]: 24% and 11%
Population Normal (%) [1, 7]: 98% and 100%
Population Pyknosed Nuclei (%) [1, 7]: 39% and 55%
Population Tubulin-Different-Phenotype (%) [1, 7]: 31% and 48%
Population Apoptotic (%) [1, 8]: 54% and 86%
Population Healthy Nuclei (%) [1, 8]: 51% and 86%
Population Hoechst High Intensity Objects (%) [1, 8]: 0%
Population Membrane Permeable-Phenotype (%) [1, 8]: 5% and 0%
Population Mitochondria Different-Phenotype (%) [1, 8]: 1%
Population Normal (%) [1, 8]: 100%
Population Pyknosed Nuclei (%) [1, 8]: 10% and 9%
Population Tubulin-Different-Phenotype (%) [1, 8]: 78% and 88%
Population Apoptotic (%) [1, 9]: 90%
Population Healthy Nuclei (%) [1, 9]: 13% and 21%
Population Hoechst High Intensity Objects (%) [1, 9]: 0% and 1%
Population Membrane Permeable-Phenotype (%) [1, 9]: 55% and 60%
Population Mitochondria Different-Phenotype (%) [1, 9]: 55% and 60%
Population Mitotic Cells (%) [1, 9]: 9%
Population Normal (%) [1, 9]: 100% and 98%
Population Pyknosed Nuclei (%) [1, 9]: 44% and 69%
Population Tubulin-Different-Phenotype (%) [1, 9]: 88% and 65%
Total Cell Count [1, 9]: 69 and 181
Population Apoptotic (%) [2, 4]: 44%
Population Fragmented Nuclei (%) [2, 4]: 13% and 12%
Population Healthy Nuclei (%) [2, 4]: 58% and 71%
Population Hoechst High Intensity Objects (%) [2, 4]: 0%
Population Membrane Permeable-Phenotype (%) [2, 4]: 3% and 8%
Population Mitochondria Different-Phenotype (%) [2, 4]: 2% and 0%
Population Mitotic Cells (%) [2, 4]: 55%
Population Normal (%) [2, 4]: 100%
Population Pyknosed Nuclei (%) [2, 4]: 27% and 16%
Population Tubulin-Different-Phenotype (%) [2, 4]: 15% and 14%
Total Cell Count [2, 4]: 131 and 173
Population Apoptotic (%) [2, 5]: 38% and 75%
Population Fragmented Nuclei (%) [2, 5]: 13% and 25%
Population Healthy Nuclei (%) [2, 5]: 72% and 63%
Population Hoechst High Intensity Objects (%) [2, 5]: 0%
Population Membrane Permeable-Phenotype (%) [2, 5]: 2% and 4%
Population Mitochondria Different-Phenotype (%) [2, 5]: 1% and 3%
Population Mitotic Cells (%) [2, 5]: 61% and 25%
Population Normal (%) [2, 5]: 100%
Population Pyknosed Nuclei (%) [2, 5]: 14% and 10%
Population Tubulin-Different-Phenotype (%) [2, 5]: 34% and 31%
Total Cell Count [2, 5]: 179 and 182
Population Apoptotic (%) [2, 6]: 56% and 48%
Population Fragmented Nuclei (%) [2, 6]: 13% and 14%
Population Healthy Nuclei (%) [2, 6]: 58% and 68%
Population Hoechst High Intensity Objects (%) [2, 6]: 0%
Population Membrane Permeable-Phenotype (%) [2, 6]: 7% and 9%
Population Mitochondria Different-Phenotype (%) [2, 6]: 2% and 1%
Population Mitotic Cells (%) [2, 6]: 43% and 51%
Population Normal (%) [2, 6]: 100%
Population Pyknosed Nuclei (%) [2, 6]: 28% and 17%
Population Tubulin-Different-Phenotype (%) [2, 6]: 17% and 13%
Total Cell Count [2, 6]: 131 and 178
Population Apoptotic (%) [2, 7]: 39% and 47%
Population Fragmented Nuclei (%) [2, 7]: 20% and 26%
Population Healthy Nuclei (%) [2, 7]: 65% and 61%
Population Hoechst High Intensity Objects (%) [2, 7]: 0%
Population Membrane Permeable-Phenotype (%) [2, 7]: 8% and 5%
Population Mitochondria Different-Phenotype (%) [2, 7]: 7% and 13%
Population Mitotic Cells (%) [2, 7]: 60% and 52%
Population Normal (%) [2, 7]: 100%
Population Pyknosed Nuclei (%) [2, 7]: 14% and 11%
Population Tubulin-Different-Phenotype (%) [2, 7]: 52% and 44%
Total Cell Count [2, 7]: 189 and 192
Population Apoptotic (%) [2, 8]: 75% and 66%
Population Fragmented Nuclei (%) [2, 8]: 21% and 16%
Population Healthy Nuclei (%) [2, 8]: 61% and 72%
Population Hoechst High Intensity Objects (%) [2, 8]: 0%
Population Membrane Permeable-Phenotype (%) [2, 8]: 10% and 4%
Population Mitochondria Different-Phenotype (%) [2, 8]: 1% and 0%
Population Mitotic Cells (%) [2, 8]: 25% and 33%
Population Normal (%) [2, 8]: 100%
Population Pyknosed Nuclei (%) [2, 8]: 16% and 10%
Population Tubulin-Different-Phenotype (%) [2, 8]: 17% and 10%
Total Cell Count [2, 8]: 142 and 191
Population Apoptotic (%) [2, 9]: 76% and 73%
Population Fragmented Nuclei (%) [2, 9]: 31% and 30%
Population Healthy Nuclei (%) [2, 9]: 54% and 61%
Population Hoechst High Intensity Objects (%) [2, 9]: 0%
Population Membrane Permeable-Phenotype (%) [2, 9]: 2% and 4%
Population Mitochondria Different-Phenotype (%) [2, 9]: 11% and 13%
Population Mitotic Cells (%) [2, 9]: 23% and 26%
Population Normal (%) [2, 9]: 99% and 100%
Population Pyknosed Nuclei (%) [2, 9]: 14% and 7%
Population Tubulin-Different-Phenotype (%) [2, 9]: 59% and 48%
Total Cell Count [2, 9]: 212 and 189
Population Apoptotic (%) [3, 4]: 50% and 48%
Population Fragmented Nuclei (%) [3, 4]: 4% and 3%
Population Healthy Nuclei (%) [3, 4]: 86% and 85%
Population Hoechst High Intensity Objects (%) [3, 4]: 7% and 5%
Population Membrane Permeable-Phenotype (%) [3, 4]: 4% and 2%
Population Mitochondria Different-Phenotype (%) [3, 4]: 9% and 10%
Population Mitotic Cells (%) [3, 4]: 50% and 51%
Population Normal (%) [3, 4]: 92% and 94%
Population Pyknosed Nuclei (%) [3, 4]: 9% and 11%
Population Tubulin-Different-Phenotype (%) [3, 4]: 38%
Total Cell Count [3, 4]: 587 and 556
Population Apoptotic (%) [3, 5]: 88% and 66%
Population Fragmented Nuclei (%) [3, 5]: 1%
Population Healthy Nuclei (%) [3, 5]: 94% and 95%
Population Hoechst High Intensity Objects (%) [3, 5]: 3% and 5%
Population Membrane Permeable-Phenotype (%) [3, 5]: 4% and 6%
Population Mitochondria Different-Phenotype (%) [3, 5]: 28% and 17%
Population Mitotic Cells (%) [3, 5]: 11% and 33%
Population Normal (%) [3, 5]: 96% and 94%
Population Pyknosed Nuclei (%) [3, 5]: 3% and 2%
Population Tubulin-Different-Phenotype (%) [3, 5]: 71% and 76%
Total Cell Count [3, 5]: 452 and 604
Population Apoptotic (%) [3, 6]: 29% and 50%
Population Fragmented Nuclei (%) [3, 6]: 6% and 7%
Population Healthy Nuclei (%) [3, 6]: 84% and 83%
Population Hoechst High Intensity Objects (%) [3, 6]: 8% and 7%
Population Membrane Permeable-Phenotype (%) [3, 6]: 3% and 1%
Population Mitochondria Different-Phenotype (%) [3, 6]: 2% and 6%
Population Mitotic Cells (%) [3, 6]: 70% and 50%
Population Normal (%) [3, 6]: 91% and 92%
Population Pyknosed Nuclei (%) [3, 6]: 8% and 9%
Population Tubulin-Different-Phenotype (%) [3, 6]: 18% and 21%
Total Cell Count [3, 6]: 857 and 751
Population Apoptotic (%) [3, 7]: 66% and 54%
Population Fragmented Nuclei (%) [3, 7]: 4% and 3%
Population Healthy Nuclei (%) [3, 7]: 93% and 94%
Population Hoechst High Intensity Objects (%) [3, 7]: 7% and 6%
Population Membrane Permeable-Phenotype (%) [3, 7]: 6% and 8%
Population Mitochondria Different-Phenotype (%) [3, 7]: 20% and 11%
Population Mitotic Cells (%) [3, 7]: 33% and 45%
Population Normal (%) [3, 7]: 92% and 93%
Population Pyknosed Nuclei (%) [3, 7]: 1%
Population Tubulin-Different-Phenotype (%) [3, 7]: 75% and 80%
Total Cell Count [3, 7]: 463 and 591
Population Apoptotic (%) [3, 8]: 11% and 20%
Population Fragmented Nuclei (%) [3, 8]: 16% and 11%
Population Healthy Nuclei (%) [3, 8]: 79% and 85%
Population Hoechst High Intensity Objects (%) [3, 8]: 10% and 9%
Population Membrane Permeable-Phenotype (%) [3, 8]: 3%
Population Mitochondria Different-Phenotype (%) [3, 8]: 0% and 2%
Population Mitotic Cells (%) [3, 8]: 88% and 80%
Population Normal (%) [3, 8]: 89% and 90%
Population Pyknosed Nuclei (%) [3, 8]: 4% and 3%
Population Tubulin-Different-Phenotype (%) [3, 8]: 7% and 11%
Total Cell Count [3, 8]: 1935 and 1522
Population Apoptotic (%) [3, 9]: 81% and 57%
Population Fragmented Nuclei (%) [3, 9]: 11% and 10%
Population Healthy Nuclei (%) [3, 9]: 86% and 85%
Population Hoechst High Intensity Objects (%) [3, 9]: 9%
Population Membrane Permeable-Phenotype (%) [3, 9]: 4%
Population Mitochondria Different-Phenotype (%) [3, 9]: 6% and 10%
Population Mitotic Cells (%) [3, 9]: 18% and 42%
Population Normal (%) [3, 9]: 90%
Population Pyknosed Nuclei (%) [3, 9]: 1% and 3%
Population Tubulin-Different-Phenotype (%) [3, 9]: 56% and 45%
Total Cell Count [3, 9]: 617 and 528
